Data published in article PMC5363680 (Molecular Therapy. Nucleic Acids, 2017).

How the values were obtained:
[1] = target: Proteinase K (Parengyodontium album, UniProt P06873); assay: Proteinase K degradation of CPP/siRNA complexes, PicoGreen read-out; format: in vitro ADME; settings: PF6 at MR10, same charge ratio as other CPPs
[2] = target: proteinase (Parengyodontium album, UniProt P06873); assay: Coincubation of CPP with proteinase, peptide fragments by UPLC; format: in vitro ADME; settings: coincubation of CPP with the enzyme, 2 hr at 37°C, data not shown
[3] = system: U87 cells; assay: Neutral red lyso-toxicity assay, serum-free conditions; format: cell-based, human; settings: reduced serum media, 6 hr, CPP and CPP/siRNA complexes at higher concentrations
How it was run: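 U87 cells grown 24 hr in serum-containing medium, then medium replaced by complexes or peptide diluted 1:10 in reduced-serum medium. Controls were untreated cells, 10 μM chloroquine and cell-free wells. Neutral red dye added and incubated 6 hr at 37°C, 5% CO2. Cells then washed with PBS, detection solution added for 10 min, absorbance read at 540 nm and normalized to controls.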

[4] = system: U87 cells; assay: LDH leakage; format: cell-based, human; settings: reduced serum media, 6 hr, complexes and free peptide at a higher concentration
How it was run: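 U87 cells grown 24 hr in serum-containing medium, then switched to serum-free conditions: medium removed and complexes or free peptide added, diluted 1:10 in medium. Controls were untreated cells, 0.1% Triton X-100 and cell-free wells. After 6 hr at 37°C, 5% CO2, LDH activity (CytoTox-ONE) was measured per kit protocol and normalized to controls.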

[5] = system: luc2 gene in U87 MG-luc2 cells; assay: luc2 gene downregulation after CPP-mediated siRNA delivery; format: cell-based, human; settings: MR30, 25 nM siRNA, 10% FBS media, 24 hr post treatment

proteinase, sequence (P06873 106-384): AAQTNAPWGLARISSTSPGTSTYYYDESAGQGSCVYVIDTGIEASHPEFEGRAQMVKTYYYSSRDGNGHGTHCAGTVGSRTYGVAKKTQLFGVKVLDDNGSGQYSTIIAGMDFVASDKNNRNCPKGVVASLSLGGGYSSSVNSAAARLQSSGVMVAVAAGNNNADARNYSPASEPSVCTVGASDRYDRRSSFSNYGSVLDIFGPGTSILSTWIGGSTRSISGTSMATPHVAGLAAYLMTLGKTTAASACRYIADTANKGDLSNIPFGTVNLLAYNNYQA
Proteinase K, sequence (P06873 106-384): as above

stability to proteinase, times higher than with other tested CPPs [1]: 10–20 times | LDH leakage [4]: led to LDH leakage
Substance: Stearyl-AGYLLGKINLKALAALAKKIL-NH2 [PF6]
degradation of CPP by the proteinase [2]: lack of a considerable increase of detectable peptide fragments | Neutral red assay (lyso-toxicity) [3]: showed toxic and/or buffering effects | downregulation of luc2 gene at MR30 [5]: 80%
